From ChEMBL document CHEMBL4145609, “Cytotoxic Drimane Sesquiterpenoids Isolated from Perenniporia maackiae” (2018)
Where a name gives a salt, the structure may show the parent alone. Active and inactive are the calls of the source. The calls are words filed in the database; no cut-off is given here.

Key:
Assay type in all cases: functional
HCT-15 = assay: Cytotoxicity against human HCT15 cells assessed as inhibition of cell proliferation measured after 72 hrs by sulforhodamine B assay; conditions: for GI50: HCT-15, 72 h
How it was run: (§1)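 Cells seeded at 2 × 10^3 cells/well and exposed to a range of concentrations for 72 h, with adriamycin as reference. Fixed in 10% trichloroacetic acid overnight at 4 °C, stained with 0.4% SRB for 1 h, washed with 1% acetic acid, dye solubilized in 10 mM Tris, absorbance read at 690 nm. GI50 taken from dose–response curves corrected for starting cell count; mean of triplicates.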

NUGC-3 = assay: Cytotoxicity against human NUGC3 cells assessed as inhibition of cell proliferation measured after 72 hrs by sulforhodamine B assay; conditions: for GI50: NUGC-3, 72 h; how it was run: as §1
PC-3 = assay: Cytotoxicity against human PC3 cells assessed as inhibition of cell proliferation measured after 72 hrs by sulforhodamine B assay; conditions: for GI50: PC-3, 72 h; how it was run: as §1
MDA-MB-231 = assay: Cytotoxicity against human MDA-MB-231 cells assessed as inhibition of cell proliferation measured after 72 hrs by sulforhodamine B assay; conditions: for GI50: MDA-MB-231, 72 h; how it was run: as §1
ACHN = assay: Cytotoxicity against human ACHN cells assessed as inhibition of cell proliferation measured after 72 hrs by sulforhodamine B assay; how it was run: as §1
NCI-H23 = assay: Cytotoxicity against human NCI-H23 cells assessed as inhibition of cell proliferation measured after 72 hrs by sulforhodamine B assay; conditions: for GI50: NCI-H23, 72 h; how it was run: as §1

SMILES | GI50 (HCT-15) | GI50 (NUGC-3) | GI50 (PC-3) | GI50 (MDA-MB-231) | GI50 (ACHN) | GI50 (NCI-H23) | Activity (HCT-15) | Activity (NUGC-3) | Activity (PC-3) | Activity (MDA-MB-231) | Activity (ACHN) | Activity (NCI-H23)
CC1(C)CCC[C@@]2(C)[C@H]1[C@@H](O)C=C1CO[C@@H](O)[C@@]12O | 1800 nM | 2400 nM | 6000 nM | 2300 nM | 2000 nM | 2100 nM | – | – | – | – | – | –
CC(=O)O[C@@H]1C=C2CO[C@@H](O)[C@]2(O)[C@@]2(C)CC[C@H](O)C(C)(C)[C@H]12 | – | – | – | – | – | – | inactive | inactive | inactive | inactive | inactive | inactive
COc1cccc2c1C(=O)c1c(O)c3c(c(O)c1C2=O)C[C@@](O)(C(=O)CO)C[C@@H]3O[C@H]1C[C@H](N)[C@H](O)[C@H](C)O1 [DOXORUBICIN HYDROCHLORIDE] | 50 nM | 70 nM | 90 nM | 70 nM | 70 nM | 80 nM | – | – | – | – | – | –
CO[C@@H]1C=C2CO[C@@H](O)[C@]2(O)[C@@]2(C)CCCC(C)(C)[C@H]12 | – | – | – | – | – | – | inactive | inactive | inactive | inactive | inactive | inactive
CC1(C)CCC[C@@]2(C)[C@H]1C(=O)C=C1CO[C@@H](O)[C@@]12O | 5400 nM | 2300 nM | 4600 nM | 4000 nM | 3600 nM | 4300 nM | – | – | – | – | – | –
C[C@]1(CO)CCC[C@@]2(C)[C@H]1[C@H](O)C=C1CO[C@@H](O)[C@@]12O | – | – | – | – | – | – | inactive | inactive | inactive | inactive | inactive | inactive
CO[C@H]1C=C2CO[C@@H](O)[C@]2(O)[C@@]2(C)CCCC(C)(C)[C@H]12 | 1600 nM | 1900 nM | 2000 nM | 1500 nM | 1200 nM | 1400 nM | – | – | – | – | – | –
